Test results as given in ChEMBL document CHEMBL1122064, “Synthesis and biological evaluation of 17-[131I]iodo-9-telluraheptadecanoic acid, a potential imaging agent” (J Med Chem, 1982).

Experiments:
[1] = system: Rattus norvegicus; assay: Distribution of radioactivity in blood of Fischer 344 female rat after 6 hr of intravenous administration; assay type: ADME, organism-based; details: in vivo
How it was run: (§1)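 Female Fischer 344 rats (10-12 weeks, 170-200 g) with food and water ad libitum. The 131I-labelled fatty acid was taken up in ethanol, added dropwise to stirred 6% BSA at 40 °C (final ethanol 10%), filtered, and injected into a lateral tail vein under ether. Rats were CO2-anaesthetised and killed; organs were excised, rinsed, blotted, weighed and Ge(Li)-counted. Results are mean (range) % injected dose/g.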

[2] = system: Rattus norvegicus; assay: Distribution of radioactivity in blood of Fischer 344 female rat after 10 min of intravenous administration; assay type: ADME, organism-based; details: in vivo; how it was run: as §1
[3] = system: Rattus norvegicus; assay: Distribution of radioactivity in heart of Fischer 344 female rat after 7 days of intravenous administration; assay type: ADME, organism-based; details: in vivo, 168 h; how it was run: as §1
[4] = system: Rattus norvegicus; assay: Distribution of radioactivity in heart of Fischer 344 female rat after 2 hr of intravenous administration; assay type: ADME, organism-based; details: in vivo; how it was run: as §1
[5] = system: Rattus norvegicus; assay: Distribution of radioactivity in lungs of Fischer 344 female rat after 30 min of intravenous administration; assay type: ADME, organism-based, Lung; details: in vivo, 0.5 h
How it was run: (§2)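 Female Fischer 344 rats, 10-12 weeks, 170-200 g, fed ad libitum. The labelled fatty acid was given in 6% bovine serum albumin via a lateral tail vein under ether anaesthesia. Rats were killed by CO2 anaesthesia and cervical fracture; organs were excised, rinsed, blotted, weighed and counted by Ge(Li) analyzer. Results are mean percent injected dose/g with range.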

[6] = system: Rattus norvegicus; assay: Distribution of radioactivity in blood of Fischer 344 female rat after 24 hr of intravenous administration; assay type: ADME, organism-based; details: in vivo; how it was run: as §1
[7] = system: Rattus norvegicus; assay: Distribution of radioactivity in brain of Fischer 344 female rat after 4 days of intravenous administration; assay type: ADME, organism-based; details: in vivo, 96 h; how it was run: as §1
[8] = system: Rattus norvegicus; assay: Distribution of radioactivity in Thyroid of Fischer 344 female rat after 60 min of intravenous administration; assay type: ADME, organism-based; details: in vivo, 1 h; how it was run: as §1
[9] = system: Rattus norvegicus; assay: Distribution of radioactivity in kidneys of Fischer 344 female rat after 4 days of intravenous administration; assay type: ADME, organism-based, Kidney; details: in vivo, 96 h; how it was run: as §1
[10] = system: Rattus norvegicus; assay: Distribution of radioactivity in lungs of Fischer 344 female rat after 24 hr of intravenous administration; assay type: ADME, organism-based, Lung; details: in vivo
How it was run: (§3)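 Female Fischer 344 rats, 10-12 weeks old, 170-200 g, fed ad libitum. The 131I-labelled fatty acid was dissolved in absolute ethanol, added dropwise to stirred 6% bovine serum albumin at 40 °C (final ethanol 10%), filtered, and injected into a lateral tail vein under ether anaesthesia. Organs were excised, rinsed, blotted and weighed, then counted by Ge(Li) analyzer as percent injected dose/g.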

[11] = system: Rattus norvegicus; assay: Distribution of radioactivity in blood of Fischer 344 female rat after 2 min of intravenous administration; assay type: ADME, organism-based; details: in vivo; how it was run: as §1
[12] = system: Rattus norvegicus; assay: Distribution of radioactivity in lungs of Fischer 344 female rat after 2 min of intravenous administration; assay type: ADME, organism-based, Lung; details: in vivo; how it was run: as §3
[13] = system: Rattus norvegicus; assay: Distribution of radioactivity in liver of Fischer 344 female rat after 60 min of intravenous administration; assay type: ADME, organism-based; details: in vivo, 1 h; how it was run: as §2
[14] = system: Rattus norvegicus; assay: Distribution of radioactivity in liver of Fischer 344 female rat after 30 min of intravenous administration; assay type: ADME, organism-based; details: in vivo, 0.5 h; how it was run: as §2
[15] = system: Rattus norvegicus; assay: Distribution of radioactivity in kidneys of Fischer 344 female rat after 10 min of intravenous administration; assay type: ADME, organism-based, Kidney; details: in vivo; how it was run: as §1
[16] = system: Rattus norvegicus; assay: Distribution of radioactivity in brain of Fischer 344 female rat after 60 min of intravenous administration; assay type: ADME, organism-based; details: in vivo, 1 h; how it was run: as §1
[17] = system: Rattus norvegicus; assay: Distribution of radioactivity in liver of Fischer 344 female rat after 6 hr of intravenous administration; assay type: ADME, organism-based; details: in vivo; how it was run: as §3
[18] = system: Rattus norvegicus; assay: Distribution of radioactivity in Thyroid of Fischer 344 female rat after 30 min of intravenous administration; assay type: ADME, organism-based; details: in vivo, 0.5 h; how it was run: as §1
[19] = system: Rattus norvegicus; assay: Distribution of radioactivity in kidneys of Fischer 344 female rat after 30 min of intravenous administration; assay type: ADME, organism-based, Kidney; details: in vivo, 0.5 h
[20] = system: Rattus norvegicus; assay: Distribution of radioactivity in blood of Fischer 344 female rat after 7 days of intravenous administration; assay type: ADME, organism-based; details: in vivo, 168 h; how it was run: as §1
[21] = system: Rattus norvegicus; assay: Distribution of radioactivity in liver of Fischer 344 female rat after 24 hr of intravenous administration; assay type: ADME, organism-based; details: in vivo; how it was run: as §3
[22] = system: Rattus norvegicus; assay: Distribution of radioactivity in kidneys of Fischer 344 female rat after 24 hr of intravenous administration; assay type: ADME, organism-based, Kidney; details: in vivo; how it was run: as §1
[23] = system: Rattus norvegicus; assay: Distribution of radioactivity in blood of Fischer 344 female rat after 30 min of intravenous administration; assay type: ADME, organism-based; details: in vivo, 0.5 h
[24] = system: Rattus norvegicus; assay: Distribution of radioactivity in kidneys of Fischer 344 female rat after 2 min of intravenous administration; assay type: ADME, organism-based, Kidney; details: in vivo; how it was run: as §1
[25] = system: Rattus norvegicus; assay: Distribution of radioactivity in liver of Fischer 344 female rat after 7 of days intravenous administration; assay type: ADME, organism-based; details: in vivo; how it was run: as §3
[26] = system: Rattus norvegicus; assay: Distribution of radioactivity in heart of Fischer 344 female rat after 60 min of intravenous administration; assay type: ADME, organism-based; details: in vivo, 1 h
[27] = system: Rattus norvegicus; assay: Distribution of radioactivity in Thyroid of Fischer 344 female rat after 4 days of intravenous administration; assay type: ADME, organism-based; details: in vivo, 96 h; how it was run: as §1
[28] = system: Rattus norvegicus; assay: Distribution of radioactivity in heart of Fischer 344 female rat after 6 hr of intravenous administration; assay type: ADME, organism-based; details: in vivo; how it was run: as §1
[29] = system: Rattus norvegicus; assay: Distribution of radioactivity in heart of Fischer 344 female rat after 24 hr of intravenous administration; assay type: ADME, organism-based; details: in vivo; how it was run: as §1
[30] = system: Rattus norvegicus; assay: Distribution of radioactivity in heart of Fischer 344 female rat after 4 day of intravenous administration; assay type: ADME, organism-based; details: in vivo, 96 h; how it was run: as §1
[31] = system: Rattus norvegicus; assay: Distribution of radioactivity in Thyroid of Fischer 344 female rat after 6 hr of intravenous administration; assay type: ADME, organism-based; details: in vivo; how it was run: as §1

For `O=C(O)CCCCCCCC[Te]CCCCCCCC[131I]`, the Distribution of radioactivity [1] was 0.44 dose g-1, the Distribution of radioactivity [2] was 0.88 dose g-1 and the Distribution of radioactivity [3] was 0.016 dose g-1. The Distribution of radioactivity [4] was 1.33 dose g-1, the Distribution of radioactivity [5] was 0.85 dose g-1 and the Distribution of radioactivity [6] was 0.08 dose g-1. For the same molecule, the Distribution of radioactivity [7] was < 0.007 dose g-1, the Distribution of radioactivity [8] was 74.7 dose g-1 and the Distribution of radioactivity [9] was 0.03 dose g-1. The Distribution of radioactivity [10] was 0.18 dose g-1, the Distribution of radioactivity [11] was 1.28 dose g-1 and the Distribution of radioactivity [12] was 1.4 dose g-1. It also gave a Distribution of radioactivity [13] of 1.16 dose g-1, a Distribution of radioactivity [14] of 1.75 dose g-1 and a Distribution of radioactivity [15] of 1.14 dose g-1. For the same molecule, the Distribution of radioactivity [16] was 0.05 dose g-1, the Distribution of radioactivity [17] was 0.51 dose g-1 and the Distribution of radioactivity [18] was 41.9 dose g-1. The Distribution of radioactivity [19] was 0.8 dose g-1, the Distribution of radioactivity [20] was 0.009 dose g-1 and the Distribution of radioactivity [21] was 0.13 dose g-1. For the same molecule, the Distribution of radioactivity [22] was 0.08 dose g-1, the Distribution of radioactivity [23] was 0.72 dose g-1 and the Distribution of radioactivity [24] was 1.36 dose g-1. It also gave a Distribution of radioactivity [25] of 0.014 dose g-1, a Distribution of radioactivity [26] of 1.86 dose g-1 and a Distribution of radioactivity [27] of 226 dose g-1. It also gave a Distribution of radioactivity [28] of 0.57 dose g-1, a Distribution of radioactivity [29] of 0.11 dose g-1 and a Distribution of radioactivity [30] of 0.04 dose g-1. It also gave a Distribution of radioactivity [31] of 184 dose g-1.
